Results reported in ChEMBL document CHEMBL3425495, “Perturbation of the c-Myc-Max protein-protein interaction via synthetic α-helix mimetics” (J Med Chem, 2015).
Active and inactive are the calls of the source. No cut-off for these calls is given here.

Tests used:
[1] = target: T1, c-Myc/Max (Homo sapiens, UniProt P01106+P61244); assay: Disruption of human recombinant c-Myc-Max(S)/DNA (unknown origin) binding assessed as complex level at 100 uM by electrophoretic mobility shift assay relative to control; format: protein-complex assay
Outline: (§1)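 Recombinant c-Myc 353–437 bHLH-ZIP with full-length Max(S), or Max(L) alone, from E. coli (His₆ removed by TEV), each 30 nM, with 30 nM HEX-labelled double-stranded oligonucleotide bearing a c-Myc site; buffer 1× PBS pH 7.3, 1 mM EDTA, 0.1% NP40, 5% glycerol, 1 mM DTT, 400 µg/mL BSA; complex level relative to DMSO control; three independent EMSAs.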

[2] = target: T1, c-Myc/Max; assay: Disruption of human recombinant c-Myc-Max/DNA (unknown origin) binding assessed as complex level by electrophoretic mobility shift assay relative to control; format: protein-complex assay; outline: as §1
[3] = Antiproliferative activity against c-Myc-overexpressing human HL60 cells after 3 days by MTT assay; format: functional, cell-based; details: HL-60, 72 h
Outline: (§2)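 Cells at >90% viability seeded at 2×10³ cells/well in fresh growth medium with 10-point serial dilutions of compound; 3-day incubation; viability by MTT, relative to untreated cells; each point in at least triplicate; IC50 from dose–response. HO15.19-wt-Myc are myc−/− rat fibroblasts with c-Myc restored by stable retroviral transduction.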

[4] = test system: Daudi; assay: Antiproliferative activity against c-Myc-overexpressing human Daudi cells after 3 days by MTT assay; format: functional, cell-based; details: 72 h; outline: as §2
[5] = Cell cycle arrest in human HL60 cells assessed as accumulation at G0/G1 phase at 20 uM after 24 hrs by propidium iodide staining-based flow cytometric analysis (reference value: 39%); format: functional; details: HL-60
[6] = Cell cycle arrest in human HL60 cells assessed as accumulation at S phase at 20 uM after 24 hrs by propidium iodide staining-based flow cytometric analysis (reference value: 49%); format: functional; details: HL-60
[7] = Cell cycle arrest in human HL60 cells assessed as accumulation at G2/M phase at 20 uM after 24 hrs by propidium iodide staining-based flow cytometric analysis (reference value: 11.2%); format: functional; details: HL-60
[8] = Cell cycle arrest in human HL60 cells assessed as accumulation at G0/G1 phase at 40 uM after 24 hrs by propidium iodide staining-based flow cytometric analysis (reference value: 39%); format: functional; details: HL-60
[9] = Cell cycle arrest in human HL60 cells assessed as accumulation at S phase at 40 uM after 24 hrs by propidium iodide staining-based flow cytometric analysis (reference value: 49%); format: functional; details: HL-60
[10] = Cell cycle arrest in human HL60 cells assessed as accumulation at G2/M phase at 40 uM after 24 hrs by propidium iodide staining-based flow cytometric analysis (reference value: 11.2%); format: functional; details: HL-60
[11] = target: T1, c-Myc/Max; assay: Induction of dissociation of […]-Max in human HL60 cells at 40 to 72 uM after 6 hrs by Co-immunoprecipitation (Co-IP) assay; format: cell-based; details: HL-60
Outline: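 About 5×10⁶ HL60 cells exposed 6 h to compound or DMSO; lysed in IP buffer; 300 µg cleared lysate immunoprecipitated overnight at 4 °C with anti-Max (1:200) and protein G-Sepharose; 10% SDS-PAGE, immunoblot with anti-c-Myc 9E10 (1:1000); input lysate kept for comparison.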

T1 sequence (P01106 whole entry): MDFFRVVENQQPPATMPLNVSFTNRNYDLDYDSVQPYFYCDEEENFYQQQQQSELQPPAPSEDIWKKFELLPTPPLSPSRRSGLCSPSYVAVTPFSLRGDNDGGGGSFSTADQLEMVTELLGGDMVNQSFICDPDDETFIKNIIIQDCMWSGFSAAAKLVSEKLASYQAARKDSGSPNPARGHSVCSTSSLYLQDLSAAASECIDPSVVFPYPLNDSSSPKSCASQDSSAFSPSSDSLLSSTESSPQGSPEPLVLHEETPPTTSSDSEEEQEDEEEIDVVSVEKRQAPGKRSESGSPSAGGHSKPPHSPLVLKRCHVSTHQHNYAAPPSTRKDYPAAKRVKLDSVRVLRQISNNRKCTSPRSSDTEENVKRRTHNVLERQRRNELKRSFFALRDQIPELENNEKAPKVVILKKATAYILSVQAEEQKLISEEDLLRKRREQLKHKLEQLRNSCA
T1 sequence (P61244 whole entry): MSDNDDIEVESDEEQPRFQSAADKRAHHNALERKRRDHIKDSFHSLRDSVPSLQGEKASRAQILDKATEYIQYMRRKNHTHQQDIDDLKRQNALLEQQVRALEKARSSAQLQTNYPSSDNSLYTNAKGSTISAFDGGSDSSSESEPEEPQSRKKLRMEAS

Activity [1] [%]	SMILES	other results
112	COC(=O)c1ccc(NC(=O)c2ccc([N+](=O)[O-])c(OCC(C)C)c2)c(OCC(C)C)c1	–
87	CC(C)COc1cc(C(=O)O)ccc1NC(=O)c1ccc(N)c(OC2Cc3ccccc3C2)c1	–
90	CC(C)COc1cc(C(=O)O)ccc1NC(=O)c1ccc([N+](=O)[O-])cc1	–
88	COC(=O)c1ccc(NC(=O)c2ccc([N+](=O)[O-])c(OCc3cccc4ccccc34)c2)c(OCc2ccccc2)c1	–
89	CC(C)COc1cc(C(=O)Nc2ccc(C(=O)O)cc2OCC(C)C)ccc1NC(=O)COCC(=O)O	–
85	COC(=O)c1ccc(NC(=O)c2ccc([N+](=O)[O-])c(OCc3ccccc3)c2)c(OCc2ccccc2)c1	–
70	COC(=O)c1ccc(NC(=O)c2ccc([N+](=O)[O-])c(OC(C)C)c2)c(OCC(C)C)c1	–
99	CC(C)COc1cc(C(=O)Nc2ccc(C(=O)O)cc2OCC(C)C)ccc1NC(=O)C(=O)O	–
47	CC(C)Oc1cc(C(=O)O)ccc1NC(=O)c1ccc([N+](=O)[O-])c(OC(C)C)c1	–
112	COC(=O)c1ccc(NC(=O)c2ccc([N+](=O)[O-])c(OCc3ccccc3)c2)c(OC2Cc3ccccc3C2)c1	–
109	COC(=O)c1ccc(NC(=O)c2ccc([N+](=O)[O-])c(OCc3cccc4ccccc34)c2)c(OCC(C)C)c1	–
105	CC(C)COc1cc(C(=O)Nc2ccc(C(=O)O)cc2OCC(C)C)ccc1N	–
0	CC(C)COc1cc(C(=O)O)ccc1NC(=O)c1ccc([N+](=O)[O-])c(OCC(C)C)n1	IC50 [2]: 43.8 µM; IC50 [3]: 21.5 µM; IC50 [4]: 11.2 µM
94	COc1cc(C(=O)O)ccc1NC(=O)c1ccc([N+](=O)[O-])c(OC)c1	–
78	COC(=O)c1ccc(NC(=O)c2ccc([N+](=O)[O-])c(OC3Cc4ccccc4C3)c2)c(OCc2ccccc2)c1	–
0	CC(C)COc1cc(C(=O)O)ccc1NC(=O)c1ccc([N+](=O)[O-])c(OCC(C)C)c1	IC50 [2]: 20.2 µM; IC50 [3]: 39.9 µM; IC50 [4]: 22.9 µM

The next lines start with the molecule.

SMILES	Activity [1] [%]	other results
COC(=O)c1ccc(NC(=O)c2ccc([N+](=O)[O-])c(OC(C)C)c2)c(OCc2ccccc2)c1	73	–
CC(C)COc1cc(C(=O)Nc2ccc(C(=O)O)cc2)ccc1[N+](=O)[O-]	81	–
CC(C)COc1nc(C(=O)O)ccc1NC(=O)c1ccc([N+](=O)[O-])c(OCC(C)C)n1	0	IC50 [2]: 23.8 µM; IC50 [3]: 30.3 µM; IC50 [4]: 11.1 µM
COC(=O)c1ccc(NC(=O)c2ccc([N+](=O)[O-])c(OCc3cccc4ccccc34)c2)c(OC2Cc3ccccc3C2)c1	117	–
CC(C)COc1cc(C(=O)O)ccc1NC(=O)c1ccc([N+](=O)[O-])c(OCc2ccccc2)c1	–	IC50 [2]: 43 µM; IC50 [4]: 25.6 µM
CC(C)COc1cc(C(=O)Nc2ccc(C(=O)O)cc2OCc2ccccn2)ccc1[N+](=O)[O-]	116	–
O=C(O)c1ccc(NC(=O)c2ccc([N+](=O)[O-])cc2)cc1	87	–
COC(=O)c1ccc(NC(=O)c2ccc([N+](=O)[O-])c(OCc3ccccc3)c2)c(OCC(C)C)c1	75	–
CC(C)COc1cc(C(=O)O)ccc1NC(=O)c1ccc([N+](=O)[O-])c(OCc2ccccn2)c1	100	–
COC(=O)c1ccc(NC(=O)c2ccc([N+](=O)[O-])c(OC3Cc4ccccc4C3)c2)c(OC2Cc3ccccc3C2)c1	100	–
CCc1ccc(/C=C2\SC(=S)NC2=O)cc1	–	Activity [5]: 48%; Activity [6]: 42%; Activity [7]: 10%; Activity [8]: 59.3%; Activity [9]: 35%; Activity [10]: 5.6%; Activity [11]: inactive
CC(C)COc1cc(NC(=O)c2ccc([N+](=O)[O-])c(OCC(C)C)c2)ccc1C(=O)O	80	–
CC(C)COc1cc(NC(=O)c2ccc([N+](=O)[O-])cc2OCC(C)C)ccc1C(=O)O	96	–
CC(C)COc1nc(C(=O)Nc2ccc(C(=O)O)nc2OCC(C)C)ccc1N	79	–
CC(C)COc1cc(C(=O)N(CC(=O)O)CC(=O)O)ccc1NC(=O)c1ccc([N+](=O)[O-])c(OCC(C)C)c1	99	–
CC(C)COc1cc(C(=O)O)ccc1NC(=O)c1ccc([N+](=O)[O-])c(OC2Cc3ccccc3C2)c1	65	–
CC(C)COc1cc(C(=O)O)ccc1NC(=O)c1ccc([N+](=O)[O-])cc1OCC(C)C	120	–
CC(C)COc1cc(C(=O)Nc2ccc(C(=O)O)cc2OCc2ccccc2)ccc1[N+](=O)[O-]	104	–
COC(=O)c1ccc(NC(=O)c2ccc([N+](=O)[O-])c(OC3Cc4ccccc4C3)c2)c(OCC(C)C)c1	90	–
CC(C)COc1cc(C(=O)Nc2ccc(C(=O)O)cc2OCc2cccnc2)ccc1[N+](=O)[O-]	75	–
CC(C)COc1cccc(C(=O)Nc2ccc(C(=O)O)cc2OCC(C)C)c1	97	–
CC(C)COc1cc(C(=O)Nc2ccc(C(=O)O)cc2OCc2ccncc2)ccc1[N+](=O)[O-]	87	–
CCOC(=O)C(=O)Nc1ccc(C(=O)Nc2ccc(C(=O)O)cc2OCC(C)C)cc1OCC(C)C	0	IC50 [2]: 5.6 µM; IC50 [3]: > 50 µM; IC50 [4]: > 50 µM
CC(C)COc1cc(C(=O)NCC(=O)O)ccc1NC(=O)c1ccc([N+](=O)[O-])c(OCC(C)C)c1	107	–
COC(=O)c1ccc(NC(=O)c2ccc([N+](=O)[O-])c(OC(C)C)c2)c(OC2Cc3ccccc3C2)c1	109	–
